Measurements of several laboratories.
Lines come from different studies, so protocols differ.
SULT2A1: Sulfotransferase 2A1 (SULT2A1, Homo sapiens, UniProt Q06520)
VHL: von Hippel-Lindau disease tumor suppressor (VHL, Homo sapiens, UniProt P40337)
Pah: Phenylalanine-4-hydroxylase (Pah, Rattus norvegicus, UniProt P04176)

Structure (SMILES) | target | effect on | method | pH | setting | Kd [µM]
C[C@]12CC[C@H](O)CC1=CC[C@@H]1[C@@H]2CC[C@]2(C)C(=O)CC[C@@H]12 | SULT2A1 | binding | fluorescence | – | – | 0.29
CC(C)[C@H](N)c1nc2cc(-c3ccncc3F)sc2c(=O)[nH]1 | Cell division cycle 7-related protein kinase (CDC7, Homo sapiens, UniProt O00311) | binding | MST | – | – | 0.00032
Cc1ncsc1-c1ccc(CNC(=O)[C@@H]2C[C@H](O)CN2C(=O)[C@@H](NC(=O)C2(F)CC2)C(C)(C)C)c(OCCOc2ccc(CN3CCN(c4cc(-c5ccccc5O)nnc4N)CC3)cc2)c1 | VHL | binding | SPR | – | – | > 10
CSCC[C@H](N)C(=O)O | Pah | binding | fluorescence | pH 7.5 | – | 24000
Nc1ncnc2c1ncn2[C@@H]1O[C@H](COP(=O)(O)OS(=O)(=O)O)[C@@H](OP(=O)(O)O)[C@H]1O | SULT2A1 | binding | fluorescence | – | – | 0.25
Cc1cc(Nc2cc3ncccc3c(N[C@@H]3C[C@H]4CC[C@@H](C3)N4CCC#N)n2)n[nH]1 | Serine/threonine-protein kinase DCLK1 (DCLK1, Homo sapiens, UniProt O15075) | binding | competition with immobilised ligand | – | – | 0.89
Cc1ncsc1-c1ccc(CNC(=O)[C@@H]2C[C@@H](O)CN2C(=O)[C@@H](NC(=O)C2(F)CC2)C(C)(C)C)c(OCCOCCOCCN2CCN(c3cc(-c4ccccc4O)nnc3N)CC2)c1 | VHL | binding | SPR | – | – | 0.098
NC(=O)[C@H](NNC(=O)c1c[nH]c2ccccc12)c1ccccc1 | GTPase KRas (KRAS, Homo sapiens, UniProt P01116, G12D) | binding | MST | – | – | 3.5
Cc1cc2nc3c(=O)[nH]c(=O)nc-3n(C[C@H](O)[C@H](O)[C@H](O)COP(=O)(O)OP(=O)(O)OC[C@H]3O[C@@H](n4cnc5c(N)ncnc54)[C@H](O)[C@@H]3O)c2cc1C | Annexin A11 (Homo sapiens, UniProt P50995) | binding | – | – | lysate | 0.055
CC(=O)N[C@H]1[C@H]([C@H](O)[C@H](O)CO)O[C@@](O[C@H]2[C@@H](O)[C@@H](CO)O[C@@H](O[C@H]3[C@H](O)[C@@H](NC(C)=O)C(O)O[C@@H]3CO)[C@@H]2O)(C(=O)O)C[C@@H]1O (stereo partly shown) | SIGLEC5 (Homo sapiens, UniProt O15389, C36A) | binding | NMR | – | – | 7000
Cc1ncsc1-c1ccc(CNC(=O)[C@@H]2C[C@H](O)CN2C(=O)[C@@H](NC(=O)C2(F)CC2)C(C)(C)C)c(OCCc2ccc(CN3CCN(c4cc(-c5ccccc5O)nnc4N)CC3)cc2)c1 | VHL | binding | SPR | – | – | > 10
CCCN1CCN(c2ccc(-c3cncc(Cl)c3N3CCC4(CCNC4=O)CC3)cc2)CC1 | Serine/threonine-protein kinase MRCK beta (CDC42BPB, Homo sapiens, UniProt Q9Y5S2) | cell-free assay | – | – | lysate | 4.03
Cc1cnc(-c2ccc(-c3ccc(NC(=O)Nc4c(F)cc(F)cc4F)cc3F)c3c2C(=O)NC3)[nH]1 | Serine/threonine-protein kinase 24 (STK24, Homo sapiens, UniProt Q9Y6E0) | binding | competition with immobilised ligand | – | – | 0.024
N[C@@H](Cc1ccccc1)C(=O)O | Pah | binding | fluorescence | pH 7.5 | – | 54
NC(=O)c1ccc[n+]([C@@H]2O[C@H](COP(=O)(O)OP(=O)(O)OC[C@H]3O[C@@H](n4cnc5c(N)ncnc54)[C@H](O)[C@@H]3O)[C@@H](O)[C@H]2O)c1 | mdh (Escherichia coli, UniProt P61889) | binding | ITC | – | – | 467
CC1(C)Cc2c(-c3ccccc3)c(-c3ccc(Cl)cc3)c(CC(=O)NCC(=O)O)n2C1 | Prostaglandin E synthase (PTGES, Homo sapiens, UniProt O14684) | binding | ITC | – | – | 2.1
